# Compound activity deposited in PubChem by several laboratories.
# Lmaj promast = inhibitors of Leishmania major promastigote growth. Leishmania major promastigotes, resazurin fluorescence viability. inhibition, % at 10 µM. 200,000 compounds, 9% hits. AID 1063;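 note: promastigotes grown with compound for 44 hours at 28 °C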
# Diaph act CS = activates diaphorase or chemically reduces, flagging diaphorase assay artifacts; AID 1229; activation factor at 20 µM; 190,000 compounds, 0.005% hits; Diaphorase/resazurin coupled assay, resorufin fluorescence, 16 min; active compounds read high; 1 = vehicle wells, 0 = NADH-free wells;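 active = diaphorase activity raised at least twofold by the compound at 20 µM; inactive = activation factor below 2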
#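 test system = bacterial diaphorase enzyme (C. kluyveri) | quantity = enzyme 0.07 U/mL final | reagent = NADH substrate 0.114 mM plus resazurin dye 0.1 mM, final | incubation = 16 min enzyme reaction, ambient temperature | buffer or medium = HEPES pH 7.4 buffer with MgCl2 and Tween 20 | signal = fluorescence of resorufin, 544 nm excitation, 590 nm emission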
# G6PDH counter = counter-screen for G6PDH assay hits: L. mesenteroides G6PDH inhibition; 200,000 compounds, 0.12% hits; Purified L. mesenteroides G6PDH, diaphorase/resazurin coupled fluorescence, 45 min; inhibition, % at 5 µM
# WT yeast gro inh = growth inhibition of WT yeast, mitochondrial fusion screen. inhibition, % at 10 µM. AID 1362. mitochondrial fusion phenotypic screen, WT strain. 190,000 compounds, 2.1% hits; in the data active = inhibition above about 58%; tested in S. cerevisiae
# Diaph inh CS = diaphorase inhibition or chemical oxidation counter-screen; 190,000 compounds, 0.69% hits; diaphorase resazurin-to-resorufin fluorescence, NADH, 16 min; bacterial (C. kluyveri) enzyme, not human; AID 1217; inhibition, % at 20 µM;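 active = primary screen inhibition at 20 µM above a set limit, cut at about 50% in these data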;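 note: plate controls were DMSO with full reaction for no effect and wells lacking NADH for full effect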
#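 System: Bacterial diaphorase enzyme (C. kluyveri) | Incubation: 16-min room-temperature incubation before reading | Benchmarks: No-NADH positive control and DMSO neutral control | Measured by: Resorufin fluorescence 544/590 nm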
# Active calls of the source: *; . = no result given. Compounds with a hit are over-represented: about 11% of the library has one in this group of screens. Cut-off read from the data, not from the text of the source, unless noted: active = inhibition above about 50%; inactive = the rest.
SMILES,Lmaj promast,Diaph act CS,G6PDH counter,WT yeast gro inh,Diaph inh CS
O=C1Nc2ccc(Cl)cc2C12Nc1ccccc1-c1nnc(SCc3ccccc3F)nc1O2 (centres undefined),-12.7,0.9,7.8,69.1*,13.9
C=CCc1ccccc1OCC(O)CN1CCN(c2ccccc2F)CC1 (centres undefined),68.7*,0.8,3.6,21.8,23.9
O=C(NCCO)c1cc2ccccc2c(=O)s1,-2.1,1,1.5,-42.7,-2.8
C=CCNC(=O)NC(=O)COC(=O)CC(NC(N)=O)c1ccc(Cl)cc1 (centres undefined),-3.7,0.9,-8.9,0.2,12.2
COc1ccc(NC(C)=O)cc1NC(C)C(=O)Nc1cccc2ccccc12 (centres undefined),1.1,0.8,11.2,0.9,15.5
CCOC(=O)C1=C(C)n2c(s/c(=C/c3cccc([N+](=O)[O-])c3)c2=O)=NC1c1ccc(O)c(OC)c1 (centres undefined),99.9*,0.7,-7.4,70.0*,30.7
Cc1ccc2c(c1)nnn2C1CCN(C(=O)c2ccccc2F)CC1,-4.1,1.2,10.1,-1.1,-23.3
OC1(c2cccc(C(F)(F)F)c2)CCN(Cc2nc(-c3cnccn3)no2)CC1,77.6*,0.9,-5.8,-5.1,10.8
Cc1ccc(C)c(NC(=S)NC2CC3CCCC(C2)N3CC(C)C)c1 (centres undefined),65.1*,1,5.0,2.9,-3.4
FC(F)(F)COc1nc(N/N=C/c2cccnc2)nc(N2CCCCC2c2ccccn2)n1 (centres undefined),51.5*,1,-5.0,4.9,3.3
CCOC(=O)c1c(-c2ccc(C)o2)csc1NC(=S)NC(=O)c1ccccc1Br,18.3,0.9,-24.2,2.4,14.7
N#C/C(Cn1c[n+](NC(=O)Nc2ccccc2)cn1)=N/O,-1.8,0.9,16.6,-10.6,13.5
COc1ccc(COc2cc(-c3cccc(OC)c3)nc3ccc(NC(=O)c4ccc(OC)cc4)cc23)cc1,96.8*,0.9,13.2,-5.9,14.0
COC(=O)Cn1nc(-c2ccc(C)cc2)c2ccccc2c1=O,1.7,0.9,-4.1,64.1*,11.4
O=C(NCC1CCCO1)c1sc(=S)n2c1[nH]c(=O)c1ccc(C(=O)N3CCCCC3)cc12 (centres undefined),5.0,0.6,7.9,-2.4,40.2
Cc1ccc(S(=O)(=O)n2nnc3ccccc32)c(C)c1C,-0.9,0.9,4.9,11.8,11.7
CCCn1c(SCC(=O)OCC)nc(C(F)(F)F)cc1=O,2.5,0.9,0.3,-4.0,5.8
CN1CCN(C(=O)CCc2nc3ccccc3n2-c2ccccc2)CC1,0.1,1.1,3.5,0.3,-6.4
CS(=O)(=O)N(CC(=O)N1CCN(c2ccc(F)cc2)CC1)c1ccc(F)c(Cl)c1,-1.6,0.9,-2.3,5.8,14.7
CNc1cc(C(F)(F)F)nc(-c2ccccn2)n1,-6.1,1,9.8,-6.5,0.2
CCOc1cc(CNCCc2ccc(S(N)(=O)=O)cc2)ccc1OCC(=O)NC(C)(C)C,-3.4,0.9,6.6,9.1,5.4
CC(C)(C)NC(=O)C(c1ccncc1)N(Cc1ccco1)C(=O)c1ccc(-c2ccccc2)[nH]1 (centres undefined),74.2*,1,2.8,-26.6,2.5
CCOc1ccc(CC(=O)Nc2ccc(-c3ccc4nnc(C)n4n3)cc2)cc1,11.9,0.9,0.2,-1.9,5.4
O=C(N/N=C/c1ccc([N+](=O)[O-])s1)C(O)c1ccccc1 (centres undefined),100.5*,0.8,28.7,-15.4,23.1
Oc1ccc(F)c2cccnc12,7.9,0.5,65.0*,8.9,50.5*
SMILES,Lmaj promast,Diaph act CS,G6PDH counter,WT yeast gro inh,Diaph inh CS
CCOC(=O)N1CCC(N2CCCC(CO)(Cc3cccc(OC)c3)C2)CC1 (centres undefined),87.1*,.,5.8,12.2,.
O=c1c(C=Nc2ccc(Cl)cc2)c[nH]n1-c1cccc(Cl)n1,-5.8,1,3.2,2.3,2.5
Cc1sc(-n2c(C)cc(/C=N/n3cnnc3)c2C)c(C#N)c1C,77.0*,0.8,-1.3,-4.8,16.1
CC(=O)NCc1ccc(S(=O)(=O)NC(C(=O)O)C(C)C)cc1 (centres undefined),1.8,1,-2.0,-1.5,2.3
CCCCOCCCNC(=O)c1ccc([N+](=O)[O-])c(C)c1,-6.1,0.9,4.7,2.2,12.1
CC1CCN(CCCNC(=O)c2ccc(CSCc3cccc(Cl)c3)o2)CC1,100.1*,1,-1.8,-1.4,4.2
COCC(=O)N1CCCC(C(=O)c2ccc(-c3ccccc3)c(F)c2)C1 (centres undefined),0.0,0.9,13.6,58.6*,13.3
O=C(NC(=S)Nc1ccc2cn[nH]c2c1)c1ccccc1,14.9,0.8,-4.6,-10.6,24.6
COCCCNC(=O)CN1C(=O)/C(=C\c2ccc(C)cc2)Sc2ccccc21,43.0,0.9,13.1,0.9,5.3
CONC(=O)C1CCN(C(=O)OCc2ccccc2)CC1,-0.2,0.9,7.5,20.8,9.3
CCOc1ccccc1-c1cc(C(=O)N/N=C/c2ccc(O)c(OC)c2)c2ccccc2n1,57.9*,1,-2.2,-7.8,1.5
c1cc2c3c(cccc3c1)C(N1CCN(C3=Nc4cccc5cccc3c45)CC1)=N2,45.2,.,.,.,.
Cc1ccc(NC(=O)CCl)cc1S(=O)(=O)N1CCCCCC1,90.7*,0.9,1.9,-11.9,12.5
CCOc1ccc(CN2CCN(Cc3[nH]c4ccccc4c3C)CC2CCO)cc1 (centres undefined),77.2*,.,19.1,8.2,.
O=C(COC(=O)CCc1ccc(S(=O)(=O)N2CCOCC2)cc1)NCc1ccccc1Cl,-3.9,1,6.7,-13.1,4.9
S=C(NCc1ccccc1)Nc1cccc(Cl)c1,18.1,0.9,11.5,11.2,10.1
CCn1c(COc2ccc(Cl)cc2)nnc1SCc1ccc(C#N)cc1,50.9*,0.7,-24.6,39.0,25.1
CC(C)(C)C(=O)CC1(O)C(=O)N(Cc2ccccc2)c2ccccc21 (centres undefined),6.0,1,6.9,-7.7,3.2
COC(=O)CC1SC(=O)NC1=Nc1cccc(C)c1 (centres undefined),-5.8,1,2.8,12.6,2.1
Cc1cc(C)c(NS(=O)(=O)c2cccc3cccnc23)c(C)c1,10.7,0.9,1.8,-9.5,10.3
CSc1nncn1/N=C/c1ccc([N+](=O)[O-])cc1,-1.7,1,2.1,-19.6,0.0
CCCOc1ccc(-c2nc(C#N)c(NCCCn3ccnc3)o2)cc1,10.0,1.1,-0.7,23.2,-6.2
COc1ccccc1NC(=S)N(Cc1cccnc1)Cc1ccco1,17.5,1.2,9.2,-4.4,-15.7
CCOc1ccccc1CN1CCN(S(C)(=O)=O)CC1,82.1*,0.9,6.5,13.2,9.5
CC1=CSC2=NC(=O)/C(=C\c3cccn3-c3ccccc3)C(=N)N12,87.6*,0.7,3.9,5.3,29.0
CN1CCN(C(=O)c2ccc3ccccc3c2)CC1,87.0*,0.8,0.0,-17.7,19.6
Cn1c(-c2ccccc2)cnc1SCC(=O)N1CCCc2ccccc21,76.7*,0.9,17.4,11.1,13.8
CCCNc1nc(Nc2ccc(C)cc2)nc(N2CCCC2)n1,89.0*,1,-2.5,67.0,-1.5
Cc1cccc(C(=O)NC(=S)N2CCN(C(=S)NC(=O)c3cccc(C)c3)CC2)c1,73.1*,0.8,4.0,11.7,21.8
FC(F)Sc1ccc(N=C2NN=C(c3ccc4c(c3)OCCO4)CS2)cc1,55.1*,0.9,-0.8,9.9,9.8
